Experimental data reported in paper PMC7709506 (ESMO Open, 2020).

Test: Safety and tolerability
Format: in vivo, human
Outline: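 Open-label multicentre phase I/IIa trial in adults with advanced or metastatic solid tumours. Part 1 used 3+3 oral capsule escalation at 50–800 mg/day to define DLT and MTD. Part 2 gave tablets. Treatment continued until progression, intolerable AE or study end, with dose decisions by a safety monitoring board. AEs of special interest were monitored. The safety population was all dosed patients, summarised by dose level.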

[1] = 30 patients treated with 400 mg/day

Cn1cc(-c2ccc3c(c2)ncn3-c2cc(NS(=O)(=O)C3CC3)cc(-c3ccc(F)cc3F)c2)cn1 [ODM-203]
Hyperbilirubinaemia [1]: 36.7% | increased blood bilirubin [1]: 50.0% | Alopecia (Grade 3–5, all doses (n=84)): 1 (1.2) n (%) | Arthralgia (Grade 3–5, all doses (n=84)): 2 (2.4) n (%) | Asthenia (Grade 3–5, all doses (n=84)): 2 (2.4) n (%) | Blood bilirubin increased (Grade 3–5, all doses (n=84)): 20 (23.8) n (%) | Conjugated bilirubin increased (Grade 3–5, all doses (n=84)): 0 n (%) | Decreased appetite (Grade 3–5, all doses (n=84)): 0 n (%) | Diarrhoea (Grade 3–5, all doses (n=84)): 5 (6.0) n (%) | Dry mouth (Grade 3–5, all doses (n=84)): 0 n (%) | Dry skin (Grade 3–5, all doses (n=84)): 0 n (%) | Dysgeusia (Grade 3–5, all doses (n=84)): 0 n (%) | Epistaxis (Grade 3–5, all doses (n=84)): 0 n (%) | Fatigue (Grade 3–5, all doses (n=84)): 5 (6.0) n (%) | Hyperbilirubinaemia (Grade 3–5, all doses (n=84)): 16 (19.0) n (%) | Hyperphosphataemia (Grade 3–5, all doses (n=84)): 0 n (%) | Hypertension (Grade 3–5, all doses (n=84)): 3 (3.6) n (%) | Jaundice (Grade 3–5, all doses (n=84)): 2 (2.4) n (%) | Mucosal inflammation (Grade 3–5, all doses (n=84)): 0 n (%) | Myalgia (Grade 3–5, all doses (n=84)): 2 (2.4) n (%) | Nasal dryness (Grade 3–5, all doses (n=84)): 0 n (%) | Nausea (Grade 3–5, all doses (n=84)): 0 n (%) | Onycholysis (Grade 3–5, all doses (n=84)): 1 (1.2) n (%) | Palmar-plantar eryrthodysaestesia (Grade 3–5, all doses (n=84)): 4 (4.8) n (%) | Stomatitis (Grade 3–5, all doses (n=84)): 3 (3.6) n (%) | Vomiting (Grade 3–5, all doses (n=84)): 0 n (%) | Weight decreased (Grade 3–5, all doses (n=84)): 1 (1.2) n (%) | dose reduction due to arthralgia (N=84): 2 patients | dose reduction due to increased blood bilirubin (N=84): 2 patients | dose reduction due to palmar-plantar erythrodysesthesia syndrome (N=84): 3 patients | treatment interruption due to hyperbilirubinaemia (N=84): 8 patients | treatment interruption due to increase in blood bilirubin (N=84): 16 patients | AE leading to death (Total (N=84)): 7 (8.3) n (%) | AE leading to discontinuation (Total (N=84)): 30 (35.7) n (%) | AE leading to dose reduction (Total (N=84)): 9 (10.7) n (%) | AE leading to treatment interruption (Total (N=84)): 61 (72.6) n (%) | Alopecia (Total (N=84)): 26 (31.0) n (%) | Any AE (Total (N=84)): 84 (100) n (%) | Arthralgia (Total (N=84)): 28 (33.3) n (%) | Asthenia (Total (N=84)): 25 (29.8) n (%) | Blood bilirubin increased (Total (N=84)): 36 (42.9) n (%) | Conjugated bilirubin increased (Total (N=84)): 11 (13.1) n (%) | Decreased appetite (Total (N=84)): 25 (29.8) n (%) | Diarrhoea (Total (N=84)): 42 (50.0) n (%) | Dry mouth (Total (N=84)): 29 (34.5) n (%) | Dry skin (Total (N=84)): 10 (11.9) n (%) | Dysgeusia (Total (N=84)): 20 (23.8) n (%) | Epistaxis (Total (N=84)): 28 (33.3) n (%) | Fatigue (Total (N=84)): 23 (27.4) n (%) | Hyperbilirubinaemia (Total (N=84)): 28 (33.3) n (%) | Hyperphosphataemia (Total (N=84)): 20 (23.8) n (%) | Hypertension (Total (N=84)): 14 (16.7) n (%) | Jaundice (Total (N=84)): 27 (32.1) n (%) | Mucosal inflammation (Total (N=84)): 10 (11.9) n (%) | Myalgia (Total (N=84)): 11 (13.1) n (%) | Nasal dryness (Total (N=84)): 13 (15.5) n (%) | Nausea (Total (N=84)): 11 (13.1) n (%) | Onycholysis (Total (N=84)): 11 (13.1) n (%) | Palmar-plantar eryrthodysaestesia (Total (N=84)): 30 (35.7) n (%) | Related AE (Total (N=84)): 82 (97.6) n (%) | Related SAEs (Total (N=84)): 14 (16.7) n (%) | Stomatitis (Total (N=84)): 34 (40.5) n (%) | Vomiting (Total (N=84)): 9 (10.7) n (%) | Weight decreased (Total (N=84)): 19 (22.6) n (%) | patients with at least one AE during treatment (all doses, N=84): 84 patients | AE leading to death (capsule 100 mg (n=1)): 0 n (%) | AE leading to discontinuation (capsule 100 mg (n=1)): 0 n (%) | AE leading to dose reduction (capsule 100 mg (n=1)): 0 n (%) | AE leading to treatment interruption (capsule 100 mg (n=1)): 1 (100) n (%) | Alopecia (capsule 100 mg (n=1)): 0 n (%) | Any AE (capsule 100 mg (n=1)): 1 (100) n (%) | Arthralgia (capsule 100 mg (n=1)): 0 n (%) | Asthenia (capsule 100 mg (n=1)): 0 n (%) | Blood bilirubin increased (capsule 100 mg (n=1)): 0 n (%) | Conjugated bilirubin increased (capsule 100 mg (n=1)): 0 n (%) | Decreased appetite (capsule 100 mg (n=1)): 0 n (%) | Diarrhoea (capsule 100 mg (n=1)): 0 n (%) | Dry mouth (capsule 100 mg (n=1)): 0 n (%) | Dry skin (capsule 100 mg (n=1)): 0 n (%) | Dysgeusia (capsule 100 mg (n=1)): 0 n (%) | Epistaxis (capsule 100 mg (n=1)): 0 n (%) | Fatigue (capsule 100 mg (n=1)): 0 n (%) | Hyperbilirubinaemia (capsule 100 mg (n=1)): 0 n (%) | Hyperphosphataemia (capsule 100 mg (n=1)): 0 n (%) | Hypertension (capsule 100 mg (n=1)): 0 n (%) | Jaundice (capsule 100 mg (n=1)): 0 n (%) | Mucosal inflammation (capsule 100 mg (n=1)): 0 n (%) | Myalgia (capsule 100 mg (n=1)): 0 n (%) | Nasal dryness (capsule 100 mg (n=1)): 0 n (%) | Nausea (capsule 100 mg (n=1)): 0 n (%) | Onycholysis (capsule 100 mg (n=1)): 0 n (%) | Palmar-plantar eryrthodysaestesia (capsule 100 mg (n=1)): 0 n (%) | Related AE (capsule 100 mg (n=1)): 1 (100) n (%) | Related SAEs (capsule 100 mg (n=1)): 0 n (%) | Stomatitis (capsule 100 mg (n=1)): 0 n (%) | Vomiting (capsule 100 mg (n=1)): 0 n (%) | Weight decreased (capsule 100 mg (n=1)): 0 n (%) | AE leading to death (capsule 200 mg (n=3)): 0 n (%) | AE leading to discontinuation (capsule 200 mg (n=3)): 0 n (%) | AE leading to dose reduction (capsule 200 mg (n=3)): 0 n (%) | AE leading to treatment interruption (capsule 200 mg (n=3)): 0 n (%) | Alopecia (capsule 200 mg (n=3)): 0 n (%) | Any AE (capsule 200 mg (n=3)): 3 (100) n (%) | Arthralgia (capsule 200 mg (n=3)): 0 n (%) | Asthenia (capsule 200 mg (n=3)): 1 (33.3) n (%) | Blood bilirubin increased (capsule 200 mg (n=3)): 0 n (%) | Conjugated bilirubin increased (capsule 200 mg (n=3)): 0 n (%) | Decreased appetite (capsule 200 mg (n=3)): 0 n (%) | Diarrhoea (capsule 200 mg (n=3)): 0 n (%) | Dry mouth (capsule 200 mg (n=3)): 0 n (%) | Dry skin (capsule 200 mg (n=3)): 0 n (%) | Dysgeusia (capsule 200 mg (n=3)): 0 n (%) | Epistaxis (capsule 200 mg (n=3)): 1 (33.3) n (%) | Fatigue (capsule 200 mg (n=3)): 0 n (%) | Hyperbilirubinaemia (capsule 200 mg (n=3)): 0 n (%) | Hyperphosphataemia (capsule 200 mg (n=3)): 0 n (%) | Hypertension (capsule 200 mg (n=3)): 0 n (%) | Jaundice (capsule 200 mg (n=3)): 0 n (%) | Mucosal inflammation (capsule 200 mg (n=3)): 0 n (%) | Myalgia (capsule 200 mg (n=3)): 0 n (%) | Nasal dryness (capsule 200 mg (n=3)): 0 n (%) | Nausea (capsule 200 mg (n=3)): 0 n (%) | Onycholysis (capsule 200 mg (n=3)): 0 n (%) | Palmar-plantar eryrthodysaestesia (capsule 200 mg (n=3)): 0 n (%) | Related AE (capsule 200 mg (n=3)): 2 (66.7) n (%) | Related SAEs (capsule 200 mg (n=3)): 0 n (%) | Stomatitis (capsule 200 mg (n=3)): 0 n (%) | Vomiting (capsule 200 mg (n=3)): 0 n (%) | Weight decreased (capsule 200 mg (n=3)): 0 n (%) | AE leading to death (capsule 400 mg (n=7)): 0 n (%) | AE leading to discontinuation (capsule 400 mg (n=7)): 1 (14.3) n (%) | AE leading to dose reduction (capsule 400 mg (n=7)): 1 (14.3) n (%) | AE leading to treatment interruption (capsule 400 mg (n=7)): 4 (57.1) n (%) | Alopecia (capsule 400 mg (n=7)): 1 (14.3) n (%) | Any AE (capsule 400 mg (n=7)): 7 (100) n (%) | Arthralgia (capsule 400 mg (n=7)): 1 (14.3) n (%) | Asthenia (capsule 400 mg (n=7)): 1 (14.3) n (%) | Blood bilirubin increased (capsule 400 mg (n=7)): 3 (42.9) n (%) | Conjugated bilirubin increased (capsule 400 mg (n=7)): 0 n (%) | Decreased appetite (capsule 400 mg (n=7)): 1 (14.3) n (%) | Diarrhoea (capsule 400 mg (n=7)): 1 (14.3) n (%) | Dry mouth (capsule 400 mg (n=7)): 1 (14.3) n (%) | Dry skin (capsule 400 mg (n=7)): 0 n (%) | Dysgeusia (capsule 400 mg (n=7)): 2 (28.6) n (%) | Epistaxis (capsule 400 mg (n=7)): 1 (14.3) n (%) | Fatigue (capsule 400 mg (n=7)): 1 (14.3) n (%) | Hyperbilirubinaemia (capsule 400 mg (n=7)): 2 (28.6) n (%) | Hyperphosphataemia (capsule 400 mg (n=7)): 2 (28.6) n (%) | Hypertension (capsule 400 mg (n=7)): 0 n (%) | Jaundice (capsule 400 mg (n=7)): 3 (42.9) n (%) | Mucosal inflammation (capsule 400 mg (n=7)): 1 (14.3) n (%) | Myalgia (capsule 400 mg (n=7)): 1 (14.3) n (%) | Nasal dryness (capsule 400 mg (n=7)): 1 (14.3) n (%) | Nausea (capsule 400 mg (n=7)): 0 n (%) | Onycholysis (capsule 400 mg (n=7)): 0 n (%) | Palmar-plantar eryrthodysaestesia (capsule 400 mg (n=7)): 2 (28.6) n (%) | Related AE (capsule 400 mg (n=7)): 7 (100) n (%) | Related SAEs (capsule 400 mg (n=7)): 0 n (%) | Stomatitis (capsule 400 mg (n=7)): 1 (14.3) n (%) | Vomiting (capsule 400 mg (n=7)): 1 (14.3) n (%) | Weight decreased (capsule 400 mg (n=7)): 1 (14.3) n (%) | AE leading to death (capsule 600 mg (n=30)): 2 (6.7) n (%) | AE leading to discontinuation (capsule 600 mg (n=30)): 17 (56.7) n (%) | AE leading to dose reduction (capsule 600 mg (n=30)): 1 (3.3) n (%) | AE leading to treatment interruption (capsule 600 mg (n=30)): 22 (73.3) n (%) | Alopecia (capsule 600 mg (n=30)): 8 (26.7) n (%) | Any AE (capsule 600 mg (n=30)): 30 (100) n (%) | Arthralgia (capsule 600 mg (n=30)): 11 (36.7) n (%) | Asthenia (capsule 600 mg (n=30)): 8 (26.7) n (%) | Blood bilirubin increased (capsule 600 mg (n=30)): 13 (43.3) n (%) | Conjugated bilirubin increased (capsule 600 mg (n=30)): 3 (10.0) n (%)
